From PubChem BioAssay
The source made the active and inactive calls.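 Rule for the calls, unless noted: active = viability at or under a set limit in both replicates, limit being median viability minus 3 SD (cut at about 48% in these data, passing the limit was not always enough); inconclusive = at or under the limit in just one replicate; inactive = at or above the limit in both replicates.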

Experiments:
[1] = Her2 expression decrease, cell viability multiplex – SKBR3 breast tumor cells, AlphaScreen, ATP viability, primary screen (AID 461;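 active = Her2 level under about 52% in both replicate screens, with viability over 70% of control, limit read from the data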;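 for Her2 level: lower value means less Her2 protein in the cells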;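 for viability: percent of carrier control wells set as 100% viability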); conditions: SKBR3 Her2 protein level, 18-24 h, measured here: SKBR3 viability, ATP luminescence, at 10 µM
[2] = target: Receptor tyrosine-protein kinase erbB-2 (Homo sapiens) (UniProt P04626); test: as above; conditions: 18-24 h, at 10 µM, stronger effect = lower value
Sequence of Receptor tyrosine-protein kinase erbB-2 (Homo sapiens) (P04626 whole entry, looked up): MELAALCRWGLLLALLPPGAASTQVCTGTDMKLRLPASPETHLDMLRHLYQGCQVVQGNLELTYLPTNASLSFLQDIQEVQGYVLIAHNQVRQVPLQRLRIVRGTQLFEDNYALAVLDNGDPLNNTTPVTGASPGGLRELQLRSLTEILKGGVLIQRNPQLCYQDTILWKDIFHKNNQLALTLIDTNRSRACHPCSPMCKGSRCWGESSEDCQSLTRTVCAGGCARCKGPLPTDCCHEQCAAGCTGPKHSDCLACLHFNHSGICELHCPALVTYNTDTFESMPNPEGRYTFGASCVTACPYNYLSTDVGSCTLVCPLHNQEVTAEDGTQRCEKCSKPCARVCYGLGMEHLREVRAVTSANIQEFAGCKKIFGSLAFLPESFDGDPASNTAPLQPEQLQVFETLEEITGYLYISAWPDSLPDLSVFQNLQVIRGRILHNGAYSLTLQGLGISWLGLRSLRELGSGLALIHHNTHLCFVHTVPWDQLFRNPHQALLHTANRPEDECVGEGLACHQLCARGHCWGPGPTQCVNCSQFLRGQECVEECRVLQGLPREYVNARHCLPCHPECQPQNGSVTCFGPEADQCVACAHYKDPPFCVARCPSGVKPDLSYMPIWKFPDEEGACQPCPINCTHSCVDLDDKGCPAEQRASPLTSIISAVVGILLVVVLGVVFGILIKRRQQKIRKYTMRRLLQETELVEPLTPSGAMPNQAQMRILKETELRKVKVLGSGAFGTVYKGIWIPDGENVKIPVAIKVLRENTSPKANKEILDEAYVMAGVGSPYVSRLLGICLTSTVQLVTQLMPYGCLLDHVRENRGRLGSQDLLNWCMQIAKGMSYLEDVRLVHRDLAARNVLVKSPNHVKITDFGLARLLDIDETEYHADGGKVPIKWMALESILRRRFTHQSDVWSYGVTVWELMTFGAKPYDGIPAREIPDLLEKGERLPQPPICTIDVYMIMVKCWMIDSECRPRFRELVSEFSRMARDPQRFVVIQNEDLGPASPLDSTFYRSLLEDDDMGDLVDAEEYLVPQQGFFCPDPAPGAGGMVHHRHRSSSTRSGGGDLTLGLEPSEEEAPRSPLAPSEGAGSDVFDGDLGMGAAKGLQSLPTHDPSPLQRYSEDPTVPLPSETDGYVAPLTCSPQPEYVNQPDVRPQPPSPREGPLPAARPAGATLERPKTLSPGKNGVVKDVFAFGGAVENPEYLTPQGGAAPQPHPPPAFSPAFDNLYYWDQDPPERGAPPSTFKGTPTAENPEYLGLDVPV

[3] = reduced viability of SK-BR-3 breast cancer cells – cell-based, 24 h, human, pilot screen (AID 572;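 active = viability at or below 10% of carrier control in both of two separate runs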;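 note: compound exposure lasted between 18 and 24 h rather than exactly 24 h; 100% = carrier-treated control wells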); conditions: SK-BR-3 viability, CellTiter-Glo luminescence, at 10 µM, stronger effect = lower value
[4] = HUVEC growth inhibition – cell-based, human, primary screen (AID 575;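 active = viability at or below 30% in both replicate assays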;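 note: 100% = median of untreated cell wells with 0.1% DMSO on each plate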); conditions: HUVEC proliferation, CellTiter-Glo luminescence, 72 h; at 10 µM; stronger effect = lower value
How it was run: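 Test system: primary human umbilical vein endothelial cells. Quantity: 1250 cells/well. Compound: single 10 µM dose, 0.1% DMSO, from 5x medium stock. Timing: 72 h treatment at 37 °C. Detection: ATP-based CellTiter-Glo luminescent read. Benchmarks: vehicle and MePR control wells. Format: 384-well plates coated with collagen.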

[5] = H69AR cell proliferation blockers – human, duplicate replicates, primary screen (AID 580); conditions: H69AR lung tumor cells viability, ATP luminescence, 72 h; at 10 µM; stronger effect = lower value;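 note: 100% = mean luminescence of untreated wells and 0% = no signal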
[6] = MRP1 drug-resistance reversers in H69AR cells – cell-based, doxorubicin co-treatment, pilot screen (AID 601;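 active = viability loss from added drug above about 55%, and viability with drug at most 40%, in both replicates, limit read from the data, passing the limit was not always enough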); conditions: CellTiter-Glo, 72 h, at 10 µM; for differential viability (reversal): stronger effect = higher value
[7] = yeast transport mutant growth inhibition pilot in 384-well plates, post-Golgi transport modulator project (AID 636; in the data active = inhibition above about 31%); conditions: absorbance 615 nm, about 18 h, stronger effect = higher value
[8] = growth suppression of yeast trafficking mutant, preliminary HTS, modulators of trafficking downstream of Golgi apparatus project, 1536-format plate, OD 615 nm (AID 637; in the data active = inhibition above about 30%); conditions: yeast transport mutant growth, absorbance 615 nm, 18 h; stronger effect = higher value
[9] = H69AR cells + 2 uM doxorubicin, measured here: viability with 2 uM doxorubicin, stronger effect = lower value
[10] = H69AR cells, compound alone cytotoxicity

Structure (SMILES) | viability [1] [%] | Her2 level [2] | viability [3] | viability [4] | viability [5] | differential viability (reversal) ([6]; H69AR cells + 2 uM doxorubicin) | viability [6, 9] [%] | viability [6, 10] [%] | inhibition [7] | inhibition [8]
Cc1cccc(N=C2NC(=O)CS2)c1C | 108 | 80% (inactive) | 108% (inactive) | 87.1% (inactive) | 91.9% (inactive) | 3.6% (inactive) | 88.3 | 91.9 | 0.4% (inactive) | -0.81% (inactive)
COc1ccc(CCNC(=O)C2CCN(S(=O)(=O)c3cc(OC)ccc3OC)CC2)cc1 | 93 | 95% (inactive) | 93% (inactive) | 114% (inactive) | 103% (inactive) | 5.9% (inactive) | 96.8 | 103 | -7.97% (inactive) | 4.59% (inactive)
COc1ccccc1NC(=O)C(O)C(O)C(=O)Nc1ccccc1OC (stereo not given) | 111 | 104% (inactive) | 111% (inactive) | 116% (inactive) | 96.1% (inactive) | 4.04% (inactive) | 92.1 | 96.1 | -7.43% (inactive) | -2.83% (inactive)
O=C(c1ccco1)N1CCN(S(=O)(=O)c2ccc(Oc3ccccc3)cc2)CC1 | 82 | 102% (inactive) | 82% (inactive) | 78.6% (inactive) | 90.6% (inactive) | -6.27% (inactive) | 96.8 | 90.6 | -1.35% (inactive) | 5.74% (inactive)
Cc1c(NC(=O)C2(c3ccccc3)CCOCC2)c(=O)n(-c2ccccc2)n1C | 92.5 | 92% (inactive) | 92.5% (inactive) | 113% (inactive) | 93.6% (inactive) | -3.73% (inactive) | 97.3 | 93.6 | -3.07% (inactive) | -4.76% (inactive)
CC(C)(C)NCc1cc2ccccc2[nH]c1=O | 90 | 74.5% (inactive) | 90% (inactive) | 99.1% (inactive) | 93.2% (inactive) | 9.9% (inactive) | 83.3 | 93.2 | -9.05% (inactive) | -2.5% (inactive)
CCn1c(SCC(=O)N2CCOCC2)nc2c(c1=O)SC(C)C2 (stereo not given) | 95 | 112% (inactive) | 95% (inactive) | 97.3% (inactive) | 88% (inactive) | 6.23% (inactive) | 81.7 | 88 | -7.53% (inactive) | -4.92% (inactive)
Cc1ccc(OCCC(=O)OCC(=O)C(C)(C)C)cc1 | 81.5 | 92.5% (inactive) | 81.5% (inactive) | 94.2% (inactive) | 92.8% (inactive) | 7.79% (inactive) | 85 | 92.8 | 0.26% (inactive) | -3.67% (inactive)
CCCCOc1ccc(C(=O)Nn2cnnc2)cc1 | 95.5 | 87% (inactive) | 95.5% (inactive) | 84.5% (inactive) | 89.5% (inactive) | 0.185% (inactive) | 89.4 | 89.5 | -5% (inactive) | -2% (inactive)
CCn1c(SCC(=O)Nc2nccs2)nnc1-c1ccncc1 | 101 | 63.5% (inactive) | 101% (inactive) | 87% (inactive) | 84.8% (inactive) | -2.34% (inactive) | 87.1 | 84.8 | -2.11% (inactive) | 2.7% (inactive)
COCC(C)NC(=O)NC(=O)c1ccc(Cl)cc1 (stereo not given) | 99.5 | 93% (inactive) | 99.5% (inactive) | 94.6% (inactive) | 98.7% (inactive) | 10.4% (inactive) | 88.3 | 98.7 | -6.13% (inactive) | 4.76% (inactive)
COc1cccc2cc(C(=O)N3CCN(C45CC6CC(CC(C6)C4)C5)CC3)c(=O)oc12 | 93.5 | 92% (inactive) | 93.5% (inactive) | 81.8% (inactive) | 107% (inactive) | 12.5% (inactive) | 94.7 | 107 | -3.16% (inactive) | -9.52% (inactive)
O=c1oc2ccccc2n1CCc1ccccc1 | 109 | 97.5% (inactive) | 109% (inactive) | 84.6% (inactive) | 93.7% (inactive) | 9.07% (inactive) | 84.6 | 93.7 | -5.92% (inactive) | 0.98% (inactive)
C/C=C/c1ccc(OCCn2cncn2)c(OC)c1 | 98.5 | 126% (inactive) | 98.5% (inactive) | 95.6% (inactive) | 89.8% (inactive) | 1.09% (inactive) | 88.7 | 89.8 | 0.14% (inactive) | 0.66% (inactive)
CCC(C)(C)n1nnnc1C(c1ccc(OC)c(OC)c1)N1CCN(c2ccc(F)cc2)CC1 (stereo not given) | 80 | 93.5% (inactive) | 80% (inactive) | 89.2% (inactive) | 85.8% (inactive) | 31.3% (inactive) | 54.5 | 85.8 | -1.95% (inactive) | 2% (inactive)
CCOC(=O)CNC(=O)CSc1ncnc2c1cnn2Cc1ccccc1 | 96 | 82.5% (inactive) | 96% (inactive) | 54.5% (inactive) | 100% (inactive) | 10.3% (inactive) | 90.1 | 100 | -5.84% (inactive) | -6.56% (inactive)
